Experimental data from ChEMBL document CHEMBL1240327, “Small molecules enhance autophagy and reduce toxicity in Huntington's disease models” (Nat Chem Biol, 2007).
Activity calls are given as the source filed them. The rule behind the calls is not given here.

Key:
Saccharomyces cerevisiae [1] = experiment: Enhancement of rapamycin-mediated cytostatic effect in yeast RM11-1a after 48 to 96 hrs; format: functional
Saccharomyces bayanus [2] = experiment: Enhancement of rapamycin-mediated cytostatic effect in Saccharomyces bayanus after 48 to 96 hrs; format: functional
HeLa [3] = experiment: Increase in MAP1LC3 level in bafilomycin A1-treated human HeLa cells at 47 uM treated fro 24 hrs before bafilomycin A1 challenge by immunoblotting analysis; format: functional, cell-based
Summary of the method: (§1)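 HeLa cells stably expressing EGFP-LC3 were pretreated with compound for 24 h, then given 200 nM bafilomycin A1 for 4 h. EGFP-LC3-II was measured by anti-EGFP immunoblot with densitometry relative to actin, from three independent experiments.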

PC-12 [4] = experiment: Enhancement of autophagy in rat PC12 cells assessed as decrease in alpha-synuclein A53T mutant level at 5 mg/ml by densitometry; format: functional, cell-based
Summary of the method: (§2)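 Stable PC12 line with doxycycline-inducible HA-tagged A53T α-synuclein; induced with 1 μg/ml doxycycline for 48 h, then doxycycline removed. Compounds added during the 24 h switch-off period, from 5 mg ml⁻¹ DMSO stock diluted 1:20000, 1:4000 or 1:400. HA immunoblot, densitometry relative to actin; control set to 100 %; three independent experiments, factorial ANOVA.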

[5] = target: Huntingtin (Homo sapiens) (UniProt P42858); experiment: Inhibition of EGFP-tagged huntingtin aggregation expressed in african green monkey COS7 cells at 47 uM after 48 hrs by […]; format: cell-based; conditions: COS-7
Huntingtin (Homo sapiens), sequence (P42858 whole entry): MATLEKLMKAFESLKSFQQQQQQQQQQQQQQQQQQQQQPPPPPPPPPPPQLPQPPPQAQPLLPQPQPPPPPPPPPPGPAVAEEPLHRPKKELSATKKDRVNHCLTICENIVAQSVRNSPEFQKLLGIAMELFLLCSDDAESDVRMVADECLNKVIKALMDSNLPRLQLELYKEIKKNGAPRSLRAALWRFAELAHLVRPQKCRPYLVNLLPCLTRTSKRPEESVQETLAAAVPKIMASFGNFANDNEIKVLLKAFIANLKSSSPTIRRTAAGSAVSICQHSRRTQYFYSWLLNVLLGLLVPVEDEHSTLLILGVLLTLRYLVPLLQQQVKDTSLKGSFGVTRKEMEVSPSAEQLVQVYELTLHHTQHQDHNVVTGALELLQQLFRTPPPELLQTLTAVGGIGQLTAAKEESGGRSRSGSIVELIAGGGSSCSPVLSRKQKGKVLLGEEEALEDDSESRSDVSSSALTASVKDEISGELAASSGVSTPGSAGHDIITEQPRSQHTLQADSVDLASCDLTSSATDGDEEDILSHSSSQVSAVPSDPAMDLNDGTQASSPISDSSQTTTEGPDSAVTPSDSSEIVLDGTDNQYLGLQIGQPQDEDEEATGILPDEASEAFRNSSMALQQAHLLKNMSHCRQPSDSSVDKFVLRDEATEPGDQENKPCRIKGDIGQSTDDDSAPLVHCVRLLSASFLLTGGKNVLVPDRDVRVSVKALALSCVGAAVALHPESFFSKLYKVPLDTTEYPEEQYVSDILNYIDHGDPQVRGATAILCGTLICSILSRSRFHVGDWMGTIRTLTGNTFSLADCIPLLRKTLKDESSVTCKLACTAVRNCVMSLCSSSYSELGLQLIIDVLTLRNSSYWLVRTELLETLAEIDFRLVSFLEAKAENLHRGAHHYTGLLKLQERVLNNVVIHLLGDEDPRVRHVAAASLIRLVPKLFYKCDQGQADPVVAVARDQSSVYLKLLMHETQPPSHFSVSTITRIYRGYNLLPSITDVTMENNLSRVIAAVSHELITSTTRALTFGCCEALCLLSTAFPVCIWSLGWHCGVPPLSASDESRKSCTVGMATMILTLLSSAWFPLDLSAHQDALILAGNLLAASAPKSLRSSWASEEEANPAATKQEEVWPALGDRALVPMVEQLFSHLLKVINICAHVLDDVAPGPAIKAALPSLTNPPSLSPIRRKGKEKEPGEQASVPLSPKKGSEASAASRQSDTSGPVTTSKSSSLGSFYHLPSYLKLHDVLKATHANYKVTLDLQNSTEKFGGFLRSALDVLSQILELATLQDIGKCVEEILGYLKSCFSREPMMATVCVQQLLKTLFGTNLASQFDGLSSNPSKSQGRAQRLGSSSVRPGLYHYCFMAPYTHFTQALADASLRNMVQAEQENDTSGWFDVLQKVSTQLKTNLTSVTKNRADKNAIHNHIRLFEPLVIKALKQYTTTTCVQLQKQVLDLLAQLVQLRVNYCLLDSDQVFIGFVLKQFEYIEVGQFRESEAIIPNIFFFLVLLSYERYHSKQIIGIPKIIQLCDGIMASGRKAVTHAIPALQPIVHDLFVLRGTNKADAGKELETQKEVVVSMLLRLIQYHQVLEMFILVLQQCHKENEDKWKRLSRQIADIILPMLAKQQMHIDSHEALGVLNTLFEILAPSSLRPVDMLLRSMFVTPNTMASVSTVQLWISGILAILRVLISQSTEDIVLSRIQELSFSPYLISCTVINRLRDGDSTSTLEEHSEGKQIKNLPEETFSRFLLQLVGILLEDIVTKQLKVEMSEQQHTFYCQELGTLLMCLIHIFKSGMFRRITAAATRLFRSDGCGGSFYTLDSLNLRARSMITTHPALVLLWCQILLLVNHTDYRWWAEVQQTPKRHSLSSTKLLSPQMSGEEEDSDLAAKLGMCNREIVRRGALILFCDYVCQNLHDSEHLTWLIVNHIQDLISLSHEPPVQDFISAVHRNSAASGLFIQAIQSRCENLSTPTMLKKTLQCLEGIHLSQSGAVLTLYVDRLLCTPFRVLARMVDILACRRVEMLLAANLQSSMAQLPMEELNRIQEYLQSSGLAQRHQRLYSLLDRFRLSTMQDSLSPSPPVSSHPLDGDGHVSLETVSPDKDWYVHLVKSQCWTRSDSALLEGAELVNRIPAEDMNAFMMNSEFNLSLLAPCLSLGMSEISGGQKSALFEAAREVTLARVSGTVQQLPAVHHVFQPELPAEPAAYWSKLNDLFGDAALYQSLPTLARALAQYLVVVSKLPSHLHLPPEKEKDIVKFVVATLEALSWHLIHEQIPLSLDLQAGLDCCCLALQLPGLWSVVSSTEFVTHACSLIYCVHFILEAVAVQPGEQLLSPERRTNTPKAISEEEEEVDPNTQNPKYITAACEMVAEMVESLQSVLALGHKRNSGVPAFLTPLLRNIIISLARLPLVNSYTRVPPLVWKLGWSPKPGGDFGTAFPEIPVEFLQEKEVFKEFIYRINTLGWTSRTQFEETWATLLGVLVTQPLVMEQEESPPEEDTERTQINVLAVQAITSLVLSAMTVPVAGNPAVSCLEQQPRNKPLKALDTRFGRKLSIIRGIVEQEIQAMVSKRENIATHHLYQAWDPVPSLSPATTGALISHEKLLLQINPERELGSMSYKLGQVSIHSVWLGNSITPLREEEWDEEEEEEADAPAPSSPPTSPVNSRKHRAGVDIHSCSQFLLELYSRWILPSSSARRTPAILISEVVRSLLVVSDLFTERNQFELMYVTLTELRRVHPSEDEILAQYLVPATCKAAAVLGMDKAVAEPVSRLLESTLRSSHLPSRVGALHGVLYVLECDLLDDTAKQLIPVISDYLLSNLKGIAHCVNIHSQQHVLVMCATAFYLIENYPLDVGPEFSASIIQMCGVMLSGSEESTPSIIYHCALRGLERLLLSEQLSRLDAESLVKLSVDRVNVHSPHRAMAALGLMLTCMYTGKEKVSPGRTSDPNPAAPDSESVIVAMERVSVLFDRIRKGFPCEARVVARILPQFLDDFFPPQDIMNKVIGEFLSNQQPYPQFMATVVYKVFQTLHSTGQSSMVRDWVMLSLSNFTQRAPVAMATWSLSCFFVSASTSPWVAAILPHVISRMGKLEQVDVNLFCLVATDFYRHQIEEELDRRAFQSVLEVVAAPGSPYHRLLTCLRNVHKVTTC

HeLa [6] = experiment: Induction of autophagy in human HeLa cells harboring MAP1LC3 gene at 47 uM after 24 hrs by DAPI staining-based fluorescence microscopy; format: functional, cell-based
Summary of the method: (§3)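 Stable EGFP-LC3 HeLa cells treated 24 h. EGFP-positive autophagic vesicles were imaged by confocal microscopy with DAPI nuclear counterstain.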

COS-7 [7] = experiment: Effect on ATg5 level in african green monkey COS7 cells at 47 uM after 24 hrs by immunoblotting; format: functional, cell-based; conditions: Chlorocebus aethiops
HeLa [8] = experiment: Inhibition of proteasome activity in human HeLa cells assessed as induction of ubiquitinG76V-EGFP reporter level at 47 uM after 24 hrs by immunoblotting
[9] = target: Serine/threonine-protein kinase mTOR (Homo sapiens) (UniProt P42345); experiment: Inhibition of mTOR phosphorylation expressed in african green monkey COS7 cells at 47 uM by Western blot analysis; format: cell-based; conditions: COS-7
PC-12 [10] = experiment: Enhancement of rapamycin-induced clearance of alpha-synuclein A53T mutant protein in rat PC12 cells at 43 uM after 8 hrs by immunoblotting; format: functional, cell-based
Summary of the method: (§4)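 Inducible PC12 A53T α-synuclein line (1 μg/ml doxycycline, 48 h, then switched off). Compound given alone or with 0.2 μM rapamycin over an 8 h switch-off period. Read-out is anti-HA immunoblot with densitometry relative to actin, n=3, control as 100 %.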

Drosophila melanogaster [11] = experiment: Neuroprotective activity in Drosophila melanogaster Huntington's disease model harboring huntington protein mutant assessed as protection against neurodegeneration at 100 uM; format: functional, organism-based
[12] = target: Huntingtin (Homo sapiens) (UniProt P42858); experiment: Inhibition of EGFP-tagged huntingtin expressed in african green monkey COS7 cells assessed as protection against protein-induced cell death at 47 uM after 48 hrs by Western blot analysis; format: cell-based; conditions: COS-7
[13] = target: Huntingtin (Mus musculus) (UniProt P42859); experiment: Inhibition of EGFP-tagged huntingtin aggregation in MEF harboring Atg5 gene at 47 uM after 48 hrs by Western blot analysis
Drosophila melanogaster [14] = experiment: Toxicity against Drosophila melanogaster Huntington's disease model at 100 uM; format: organism-based; conditions: in vivo
PC-12 [15] = experiment: Enhancement of autophagy in rat PC12 cells assessed as decrease in alpha-synuclein A53T mutant level at 47 uM by immunoblotting; format: functional, cell-based; summary of the method: as §2
COS-7 [16] = experiment: Effect on ATg12 level in african green monkey COS7 cells at 47 uM after 24 hrs by immunoblotting; format: functional, cell-based; conditions: Chlorocebus aethiops
PC-12 [17] = experiment: Enhancement of rapamycin-induced clearance of alpha-synuclein A53T mutant protein in rat PC12 cells at 140 uM after 8 hrs by immunoblotting; format: functional, cell-based; summary of the method: as §4
COS-7 [18] = experiment: Increase in conjugated Atg12-Atg5 level in african green monkey COS7 cells at 47 uM after 24 hrs by immunoblotting; format: functional, cell-based; conditions: Chlorocebus aethiops
[19] = target: Huntingtin (Homo sapiens) (UniProt P42858); experiment: Inhibition of EGFP-tagged huntingtin aggregation expressed in african green monkey COS7 cells at 140 uM after 24 hrs by […] in presence of 0.2 uM rapamycin; format: cell-based; conditions: COS-7
COS-7 [20] = experiment: Effect on ATg7 level in african green monkey COS7 cells at 47 uM after 24 hrs by immunoblotting; format: functional, cell-based; conditions: Chlorocebus aethiops
COS-7 [21] = experiment: Effect on ATg6 level in african green monkey COS7 cells at 47 uM after 24 hrs by immunoblotting; format: functional, cell-based; conditions: Chlorocebus aethiops
Saccharomyces mikatae [22] = experiment: Enhancement of rapamycin-mediated cytostatic effect in Saccharomyces mikatae after 48 to 96 hrs; format: functional
Saccharomyces cerevisiae [23] = experiment: Enhancement of anisomycin-mediated cytostatic effect in yeast BY4742 after 48 to 96 hrs; format: functional, organism-based
PC-12 [24] = experiment: Enhancement of autophagy in rat PC12 cells assessed as decrease in alpha-synuclein A53T mutant level at 43 uM by immunoblotting; format: functional, cell-based; summary of the method: as §2
Saccharomyces cerevisiae [25] = experiment: Enhancement of menadione-mediated cytostatic effect in yeast BY4742 after 48 to 96 hrs; format: functional, organism-based
Saccharomyces cerevisiae [26] = experiment: Enhancement of tunicamycin-mediated cytostatic effect in yeast BY4742 after 48 to 96 hrs; format: functional, organism-based
Saccharomyces cerevisiae [27] = experiment: Enhancement of CHX-mediated cytostatic effect in yeast BY4742 after 48 to 96 hrs; format: functional, organism-based
Saccharomyces cerevisiae [28] = experiment: Enhancement of 20 nM rapamycin-mediated cytostatic effect in yeast BY4742 after 48 to 96 hrs; format: functional, organism-based
Saccharomyces cerevisiae [29] = experiment: Enhancement of nocodazole-mediated cytostatic effect in yeast BY4742 after 48 to 96 hrs; format: functional, organism-based
[30] = target: Huntingtin (Mus musculus) (UniProt P42859); experiment: Inhibition of EGFP-tagged huntingtin aggregation in Atg5-deficient MEF at 47 uM after 48 hrs by Western blot analysis
Saccharomyces paradoxus [31] = experiment: Enhancement of rapamycin-mediated cytostatic effect in Saccharomyces paradoxus after 48 to 96 hrs; format: functional
[32] = Cytotoxicity against african green monkey COS7 cells at 47 uM after 24 hrs by FACS analysis; format: cell-based; conditions: chlorocebus aethiops, cos-7, 24 h
Saccharomyces mikatae [33] = experiment: Inhibition of rapamycin-mediated cytostatic effect in Saccharomyces mikatae after 48 to 96 hrs; format: functional
Saccharomyces cerevisiae [34] = experiment: Inhibition of 50 nM rapamycin-mediated cytostatic effect in yeast BY4742 after 48 to 96 hrs; format: functional, organism-based
Saccharomyces cerevisiae [35] = experiment: Inhibition of rapamycin-mediated cytostatic effect in yeast RM11-1a after 48 to 96 hrs; format: functional
Saccharomyces bayanus [36] = experiment: Inhibition of rapamycin-mediated cytostatic effect in Saccharomyces bayanus after 48 to 96 hrs; format: functional
Saccharomyces paradoxus [37] = experiment: Inhibition of rapamycin-mediated cytostatic effect in Saccharomyces paradoxus after 48 to 96 hrs; format: functional
[38] = target: Huntingtin (Mus musculus) (UniProt P42859); experiment: Inhibition of EGFP-tagged huntingtin aggregation in Atg5-deficient MEF at 43 uM after 48 hrs by […]
COS-7 [39] = experiment: Effect on ATg6 level in african green monkey COS7 cells at 43 uM after 24 hrs by immunoblotting; format: functional, cell-based; conditions: Chlorocebus aethiops
COS-7 [40] = experiment: Effect on ATg7 level in african green monkey COS7 cells at 43 uM after 24 hrs by immunoblotting; format: functional, cell-based; conditions: Chlorocebus aethiops
[41] = target: Huntingtin (Mus musculus) (UniProt P42859); experiment: Inhibition of EGFP-tagged huntingtin aggregation in MEF harboring Atg5 gene at 43 uM after 48 hrs by Western blot analysis
[42] = target: Huntingtin (Homo sapiens) (UniProt P42858); experiment: Inhibition of EGFP-tagged huntingtin aggregation expressed in african green monkey COS7 cells at 43 uM after 24 hrs by […] in presence of 0.2 uM rapamycin; format: cell-based; conditions: COS-7
[43] = Cytotoxicity against african green monkey COS7 cells at 43 uM after 24 hrs by FACS analysis; format: cell-based; conditions: chlorocebus aethiops, cos-7, 24 h
HeLa [44] = experiment: Induction of autophagy in human HeLa cells harboring MAP1LC3 gene at 43 uM after 24 hrs by DAPI staining-based fluorescence microscopy; format: functional, cell-based; summary of the method: as §3
[45] = target: Huntingtin (Homo sapiens) (UniProt P42858); experiment: Inhibition of EGFP-tagged huntingtin expressed in african green monkey COS7 cells assessed as protection against protein-induced cell death at 43 uM after 48 hrs […]; format: cell-based; conditions: COS-7
Summary of the method: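 COS-7 cells transfected 4 h with EGFP-tagged huntingtin exon 1 (74 polyQ), then treated for 48 h. About 200 EGFP-positive cells were scored by fluorescence microscopy for aggregates; DAPI-stained nuclei with apoptotic morphology were counted as dead. Triplicate, scorer blinded. Results given as odds ratios vs DMSO (set to 1) with 95 % CI by logistic regression.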

[46] = target: Huntingtin (Homo sapiens) (UniProt P42858); experiment: Inhibition of EGFP-tagged huntingtin aggregation expressed in african green monkey COS7 cells at 43 uM after 48 hrs by […]; format: cell-based; conditions: COS-7
COS-7 [47] = experiment: Increase in conjugated Atg12-Atg5 level in african green monkey COS7 cells at 43 uM after 24 hrs by immunoblotting; format: functional, cell-based; conditions: Chlorocebus aethiops
COS-7 [48] = experiment: Effect on ATg12 level in african green monkey COS7 cells at 43 uM after 24 hrs by immunoblotting; format: functional, cell-based; conditions: Chlorocebus aethiops
HeLa [49] = experiment: Inhibition of proteasome activity in human HeLa cells assessed as induction of ubiquitinG76V-EGFP reporter level at 43 uM after 24 hrs by immunoblotting
[50] = target: Serine/threonine-protein kinase mTOR (Homo sapiens) (UniProt P42345); experiment: Inhibition of mTOR phosphorylation expressed in african green monkey COS7 cells at 43 uM by Western blot analysis; format: cell-based; conditions: COS-7
Drosophila melanogaster [51] = experiment: Neuroprotective activity in Drosophila melanogaster Huntington's disease model harboring huntington protein mutant assessed as protection against neurodegeneration at 200 uM; format: functional, organism-based
COS-7 [52] = experiment: Effect on ATg5 level in african green monkey COS7 cells at 43 uM after 24 hrs by immunoblotting; format: functional, cell-based; conditions: Chlorocebus aethiops
Drosophila melanogaster [53] = experiment: Toxicity against Drosophila melanogaster Huntington's disease model at 200 uM; format: organism-based; conditions: in vivo
HeLa [54] = experiment: Increase in MAP1LC3 level in bafilomycin A1-treated human HeLa cells at 43 uM treated fro 24 hrs before bafilomycin A1 challenge by immunoblotting analysis; format: functional, cell-based; summary of the method: as §1

Nn1cnc2c(c1=O)C1(CCCC1)Cc1ccccc1-2
Activity (Saccharomyces cerevisiae [1]): Active | Activity (Saccharomyces bayanus [2]): Active | Activity (HeLa [3]): Active | Activity (PC-12 [4]): Active | inhibition [5]: Active | Activity (HeLa [6]): Active | Activity (COS-7 [7]): inactive | inhibition (HeLa [8]): inactive | inhibition [9]: inactive | Activity (PC-12 [10]): Active | Activity (Drosophila melanogaster [11]): Active | inhibition [12]: Active | inhibition [13]: inactive | Activity (Drosophila melanogaster [14]): Non-toxic | Activity (PC-12 [15]): Active | Activity (COS-7 [16]): inactive | Activity (PC-12 [17]): Active | Activity (COS-7 [18]): inactive | inhibition [19]: Active | Activity (COS-7 [20]): inactive | Activity (COS-7 [21]): inactive | Activity (Saccharomyces mikatae [22]): Active | Activity (Saccharomyces cerevisiae [23]): Active | Activity (PC-12 [24]): Active | Activity (Saccharomyces cerevisiae [25]): Active | Activity (Saccharomyces cerevisiae [26]): Active | Activity (Saccharomyces cerevisiae [27]): Active | EC50 (Saccharomyces cerevisiae [28]): 4.9 µM | Activity (Saccharomyces cerevisiae [29]): Active | inhibition [30]: inactive | Activity (Saccharomyces paradoxus [31]): Active | Activity [32]: Non-toxic

O=C1C(Nc2ccccc2)=CC(=O)c2ncccc21
inhibition (Saccharomyces mikatae [33]): Active | EC50 (Saccharomyces cerevisiae [34]): 10.4 µM | inhibition (Saccharomyces cerevisiae [35]): Active | inhibition (Saccharomyces bayanus [36]): Active | inhibition (Saccharomyces paradoxus [37]): Active

C/C(=C/C(=O)c1ccc(Cl)cc1)Nc1cccc(O)c1
inhibition [38]: Active | Activity (Saccharomyces cerevisiae [1]): Active | Activity (COS-7 [39]): inactive | Activity (Saccharomyces bayanus [2]): Active | Activity (COS-7 [40]): inactive | inhibition [41]: Active | Activity (PC-12 [4]): Active | Activity (PC-12 [10]): Active | inhibition [42]: Active | inhibition [13]: inactive | Activity [43]: Non-toxic | Activity (PC-12 [15]): Active | Activity (HeLa [44]): Active | inhibition [45]: Active | inhibition [46]: Active | Activity (COS-7 [47]): inactive | Activity (COS-7 [48]): inactive | inhibition (HeLa [49]): inactive | inhibition [50]: inactive | Activity (Saccharomyces mikatae [22]): Active | Activity (Drosophila melanogaster [51]): Active | Activity (PC-12 [24]): Active | Activity (COS-7 [52]): inactive | EC50 (Saccharomyces cerevisiae [28]): 17.4 µM | Activity (Drosophila melanogaster [53]): Non-toxic | inhibition [30]: inactive | Activity (Saccharomyces paradoxus [31]): Active | Activity (HeLa [54]): Active
